The list is not random: actives were taken first. Their share in the collection is about 3.1%.
OX1R antag-1 – antagonists of human orexin 1 receptor (OX1R); Orexin/Hypocretin receptor type 1 (Homo sapiens), O43613; OX1R-expressing cells, FRET antagonist read-out; inhibition, % at 6.6 µM; 1.8% of 330,000 active; AID 485270, 2010; in the data active = inhibition mostly above about 38%, no sharp cut-off; inactive = mostly below about 40%;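 also: 0% = agonist challenge alone and 100% = reference antagonist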
GPR7 antag – GPR7 receptor antagonists, primary screen, cell-based, fluorescence, single concentration. AID 1861, 2009. GPR7-expressing cells, fluorescence antagonist assay. inhibition, % at 4.4 µM. 1.1% of 290,000 active; in the data active = inhibition above about 16%, passing the limit was not always enough;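 also: cells stimulated with the agonist NPW; 0% = agonist with vehicle and 100% = vehicle without agonist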
Target sequence (P48145 whole entry, looked up): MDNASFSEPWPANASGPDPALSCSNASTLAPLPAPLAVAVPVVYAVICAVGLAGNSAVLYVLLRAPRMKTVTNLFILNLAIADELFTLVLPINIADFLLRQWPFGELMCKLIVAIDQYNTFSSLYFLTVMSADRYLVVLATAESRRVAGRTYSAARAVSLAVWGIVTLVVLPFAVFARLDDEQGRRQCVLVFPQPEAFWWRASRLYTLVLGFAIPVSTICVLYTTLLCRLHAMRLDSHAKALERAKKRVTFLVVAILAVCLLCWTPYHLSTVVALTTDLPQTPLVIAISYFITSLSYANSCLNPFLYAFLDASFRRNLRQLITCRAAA
GalR3 antagonist – GalR3 antagonists in HEK293 cells, primary screen, cell-based, fluorescence readout; Galanin receptor type 3 (Homo sapiens), O60755; HEK293 GalR3-CNG cAMP membrane potential fluorescence; galR3 body fused to GalR1 C-terminus; inhibition, % at 3 µM; 0.44% of 360,000 active; AID 651719, 2012;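 active = inhibition above the screen-wide average plus 3 SD, cut at about 13% in these data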;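 also: forskolin and galanin both at EC90 stimulate the cells; cAMP rise reported by CNG channel membrane potential dye signal; 0% = forskolin plus galanin with DMSO and 100% = forskolin alone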
Target sequence (O60755 1-299 limits assumed): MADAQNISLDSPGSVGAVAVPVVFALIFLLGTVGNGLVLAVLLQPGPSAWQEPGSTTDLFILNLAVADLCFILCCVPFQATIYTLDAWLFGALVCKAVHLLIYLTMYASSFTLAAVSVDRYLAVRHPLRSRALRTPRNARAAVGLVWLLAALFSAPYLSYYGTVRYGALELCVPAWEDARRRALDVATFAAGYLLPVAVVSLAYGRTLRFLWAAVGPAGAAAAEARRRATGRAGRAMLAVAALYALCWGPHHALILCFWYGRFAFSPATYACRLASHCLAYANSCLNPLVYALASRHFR
CHO parental Ca – ATP-evoked calcium signal inhibitors, parental CHO, primary screen, counter-screen for OX1R antagonist project, cell-based, fluorescence, Fluo-8 calcium dye | parental CHO-K1, ATP-induced calcium, Fluo-8 fluorescence | inhibition, % at 5.6 µM | 0.63% of 330,000 active;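 active = inhibition above that plate's mean sample inhibition plus 3 SD, cut at about 26% in these data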;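 also: 0% = ATP-challenged DMSO wells and 100% = DMSO wells without ATP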
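Assay system: parental CHO cells; Read-out basis: percent inhibition of ATP-evoked calcium rise, normalized to controls; Benchmarks: ATP and no-ATP DMSO wells; Compound dosing: single nominal dose of 5.6 µM per compound; Signal: Fluo-8 calcium dye fluorescence; Also added: ATP as calcium-mobilizing challenge; Repeats: singlicate.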
OX1R antag-2 – OX1R (HCRTR1) antagonists, primary screen, fluorescence, CHO/OX1R cells, Fluo-8 calcium, orexin A. Orexin/Hypocretin receptor type 1 (Homo sapiens), O43613. Fluo-8 calcium fluorescence. inhibition, % at 5 µM. 0.43% of 330,000 active. AID 434989, 2010;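 active = inhibition above its plate's threshold, mean inhibition of all tested compounds on the plate plus 3 SD, cut at about 37% in these data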;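 also: 0% = orexin A challenge wells and 100% = SB-334867-A antagonist wells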
OX1R Ca confirm – OX1R (HCRTR1) antagonists, confirmation, fluorescence, CHO/OX1R cells, Fluo-8 calcium, orexin A; shares compounds with OX1R antag-2; orexin A calcium Fluo-8 fluorescence; inhibition, % at 5 µM; 38% of 1,100 active; in the data active = inhibition above about 29%;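 also: 0% = agonist challenge alone and 100% = reference antagonist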
CHO Ca counter – ATP-evoked calcium inhibition in parental CHO, counter-screen for OX1R antagonist project, cell-based, fluorescence, CHO-K1, triplicate; inhibition, % at 5.6 µM; shares compounds with OX1R antag-2; 9.3% of 1,100 active; ATP-induced calcium, Fluo-8 fluorescence;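 active = inhibition above a per-plate limit, the mean inhibition of that plate's test compounds plus 3 SD, cut at about 25% in these data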;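 also: 0% = ATP challenge with DMSO and 100% = DMSO without ATP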
OX1R HTRF confirm – OX1R (HCRTR1) antagonists, confirmation, cell-based, HTRF; shares compounds with OX1R antag-1; OX1R-expressing cells, HTRF antagonist assay; inhibition, % at 6.6 µM; 49% of 1,800 active; AID 492964, 2010; in the data active = inhibition above about 55%;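 also: CHO cells expressing OX1R stimulated with orexin A at about EC80; 0% = agonist challenge alone and 100% = reference antagonist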
CHO-K1 HTRF – signal inhibition in parental CHO-K1 cells, counter-screen for OX1R antagonist project, cell-based, HTRF | inhibition, % at 6.6 µM | HTRF counterscreen | shares compounds with OX1R antag-1 | AID 493232, 2011 | 48% of 1,800 active; in the data active = inhibition above about 17%;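 also: 0% = agonist challenge with vehicle and 100% = vehicle alone without agonist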
Starred values were filed as active, the others as inactive; . = not tested or not shown.

SMILES	OX1R antag-1	GPR7 antag	GalR3 antagonist	CHO parental Ca	OX1R antag-2	OX1R Ca confirm	CHO Ca counter	OX1R HTRF confirm	CHO-K1 HTRF
O=c1ccc2ccc(OCc3nnc(-c4ccccc4Br)o3)cc2o1	7.2	17.6	-5.2	-24.0	-20.0	.	.	.	.
CCn1c(SCC(=O)Nc2sc3c(c2C#N)CCCC3)nnc1-c1ccco1	93.8*	-9.5	-6.3	-22.3	30.9	21.2	-15.1	77.8*	-1.0
CC(C)C[C@H]1COc2cc(Br)ccc2S(=O)(=O)N1Cc1ccc(F)cc1F	.	.	-1.4	.	.	.	.	.	.
COc1cc2c(cc1NC(=O)C(F)(F)F)-c1ccc(NC(=O)C(F)(F)F)cc1C2	.	.	-6.4	.	.	.	.	.	.
CCCCNC(=O)CCC(=O)NNc1nc2ccccc2c2nc(-c3ccccc3)nn12	76.9*	-7.4	2.1	-26.4	40.7	33.2*	-21.2	92.2*	-8.4
O=C(N/N=C/C(Br)=C/c1ccccc1)c1cc(-c2ccco2)[nH]n1	73.2*	0.6	-7.7	-11.7	26.4	49.8*	7.1	86.9*	9.0
Cc1nc2c(ccc3nc(NC(=O)Cc4cccc5ccccc45)sc32)s1	90.3*	-9.7	2.9	-2.4	56.2*	63.6*	-19.1	89.9*	5.4
COc1ccccc1Nc1nc(N)nc(-c2cc3ccccc3o2)n1	77.2*	-1.5	-7.7	-12.1	38.2	31.1*	-10.8	64.9*	0.7
CC(/C=N/NC(=O)c1cc(-c2cccs2)[nH]n1)=C\c1ccccc1	88.2*	-5.4	-5.2	-14.5	45.0*	45.0*	-2.3	73.0*	11.3
CN1C/C(=C/c2cccnc2)C(=O)/C(=C/c2cccnc2)C1	18.4	-2.9	7.1	-6.1	-11.7	.	.	.	.
COc1ccc(OC(=O)N2CCOCC2)cc1	-3.1	-5.6	-8.3	2.9	26.0	-0.9	3.5	.	.
COc1cccc(OC)c1C(=O)Nc1nc(-c2ccccc2)cs1	97.0*	12.2	-3.2	-16.6	38.5*	30.3*	-9.2	89.0*	5.1
O=C(CSc1ccc(Br)c2cccc(Cl)c12)Nc1ccc(S(=O)(=O)Nc2nccs2)cc1	96.5*	-19.3	0.9	0.8	79.6*	73.6*	-3.1	89.8*	8.7
C=CCn1c(SCC(=O)Nc2sccc2C(N)=O)nc2sc(C)c(C)c2c1=O	19.6	-4.5	-2.5	-14.3	43.3	-0.9	-14.6	.	.
O=C(Nc1ccc(Cl)c(Cl)c1)c1cccc(S(=O)(=O)NCc2cccnc2)c1	66.7*	29.6*	4.8	-3.4	36.3	38.3*	55.1*	77.3*	5.2
Cc1c2ccccc2nc2c(F)c(N(C)C)c(F)c(F)c12	81.7*	0.5	-1.0	5.4	49.5*	71.2*	15.8	93.3*	12.3
O=C(Nc1cc(Sc2ccccn2)cc([N+](=O)[O-])c1)c1ccc(Cl)cc1	93.6*	-8.4	1.5	19.7	39.6	-21.2	12.4	34.2	-2.3
COC(=O)[C@H](CC(C)C)NS(=O)(=O)N(Cc1ccccc1)[C@@H](CC(C)C)C(=O)OC	48.3*	.	-5.3	-26.8	48.6	14.5	-12.1	53.6	5.3
COc1ccc(CCNc2cc(=O)[nH]c(N)n2)cc1	86.1*	-4.3	.	-3.7	76.0*	11.5	1.8	55.3*	6.1
Cc1c(NC(=O)c2cccc(-c3cc4ccccc4oc3=O)c2)cccc1-c1nc2ncccc2o1	66.5	-6.6	-2.8	-19.4	31.6	23.6	-15.9	.	.
COc1cc2c(cc1OC)CN(c1ccc(-c3ccccc3OC)nn1)CC2	34.5	-14.5	.	-5.5	-18.7	.	.	.	.
CCOc1ccccc1N(CC(=O)NCCSCc1ccco1)S(=O)(=O)c1ccccc1	84.3*	10.7	-4.4	-21.0	43.1*	47.0*	-24.4	80.0*	-1.4
Cc1ccc(N=C2NC(=O)/C(=C/c3cccn3C)S2)cc1C	78.8*	-5.1	-6.1	-32.9	57.5*	62.0*	-16.4	86.8*	6.9
C=CCn1c(SCc2ccccc2C#N)nnc1-c1cc(Br)ccc1O	52.8*	1.0	-5.8	17.5	53.1*	10.6	22.9	31.1	-1.6
CCC1CN(S(=O)(=O)c2cc(-c3cc(C)no3)ccc2OC)c2cc(C)ccc2O1 (stereo not drawn)	73.2*	4.1	1.5	-27.9	62.9*	27.0	-8.9	85.6*	1.6
SMILES	OX1R antag-1	GPR7 antag	GalR3 antagonist	CHO parental Ca	OX1R antag-2	OX1R Ca confirm	CHO Ca counter	OX1R HTRF confirm	CHO-K1 HTRF
CC(=O)c1cccc(NC(=O)c2ccc(N(Cc3ccccc3C)S(C)(=O)=O)cc2)c1	21.9	6.4	-2.3	2.1	24.2	22.0	6.5	.	.
Nc1nnc(SCc2nc3scc(-c4ccccc4)c3c(=O)[nH]2)s1	11.1	-10.8	1.4	7.8	26.5	10.0	22.2	.	.
COc1ccc([C@H]2C[C@@H](n3cc(COC(=O)c4ccccc4)nn3)[C@H](O)CN2Cc2cccs2)cc1	.	.	-3.0	.	.	.	.	.	.
O=C(N/N=C1\CC2CC=CC12)c1ccc(Br)cc1 (stereo not drawn)	12.2	-0.3	-1.7	-5.5	-10.1	.	.	.	.
Cn1c(CSc2ncccn2)nnc1SCC(=O)N1CCCc2ccccc21	7.6	6.9	-5.2	-12.7	31.9	-2.3	-4.2	.	.
COc1cc(OC)c(NC(=O)c2ccccc2F)cc1Cl	89.0*	-0.8	-1.0	-6.9	30.1	35.0*	-9.2	81.9*	8.7
COc1ccccc1OCCCCCc1c(C)n[nH]c1C	18.6	-2.4	-7.0	8.5	43.0	8.7	1.4	.	.
O=[N+]([O-])c1cccc(-c2nc(-c3cccs3)c(-c3cccs3)[nH]2)c1	99.1*	-4.3	-7.0	9.3	37.9	12.5	-3.4	74.0*	6.9
COc1ccccc1C(=O)Nc1nc(-c2ccc(S(=O)(=O)N3CCOCC3)cc2)cs1	88.9*	-2.5	94.0*	24.3	32.6	56.4*	29.0*	57.9*	15.4
NC1CCN(c2nc3c(cc2F)c(=O)c(C(=O)O)cn3-c2ccc(F)cc2F)C1 (stereo not drawn)	10.3	.	3.0	-4.1	-10.7	.	.	.	.
O=C(/C=C/[C@H]1O[C@@H](n2cnc3c(NC(=O)c4ccccc4)ncnc32)[C@H](O)[C@@H]1O)N[C@@H](CO)Cc1c[nH]c2ccccc12	.	.	-0.8	.	.	.	.	.	.
C=C(C)C(COc1c2occc2cc2ccc(=O)oc12)OC(C)(C)C(O)COc1c2occc2cc2ccc(=O)oc12 (stereo not drawn)	83.8*	.	-1.4	-23.9	61.1*	39.3*	-5.5	87.9*	-1.5
CCNC(=O)C12CCC(C)(C(=O)O1)C2(C)C (stereo not drawn)	2.9	-18.7	6.2	5.2	21.8	6.8	1.3	.	.
